The source made the active and inactive calls. The calls are words filed in the database; no cut-off is given here.
Key:
[1] = biological target: Histone deacetylase 3/Nuclear receptor corepressor 2 (HDAC3/NCoR2) (Homo sapiens) (UniProt O15379+Q9Y618); assay: Inhibition of human HDAC3/NCOR2 at 1 uM using p53 (379 to 382 residues) derived fluorogenic peptide RHKKAc; assay type: protein-complex assay
In short: (§1)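 Isoform profiling run by a commercial vendor with compounds at 1 µM. Values are percent inhibition, each the average of two determinations.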

[2] = biological target: T1, Protein deacetylase HDAC6 (Homo sapiens) (UniProt Q9UBN7); assay: Inhibition of HDAC6 in human MDA-MB-231 cells assessed as increase in histone H3K9 acetylation at 0.1 to 2.5uM incubated for 48 hrs by Western blot method; assay type: cell-based; conditions: in the assay text read “tubulin acetylation” for “histone H3K9 acetylation”
T1 sequence (whole entry): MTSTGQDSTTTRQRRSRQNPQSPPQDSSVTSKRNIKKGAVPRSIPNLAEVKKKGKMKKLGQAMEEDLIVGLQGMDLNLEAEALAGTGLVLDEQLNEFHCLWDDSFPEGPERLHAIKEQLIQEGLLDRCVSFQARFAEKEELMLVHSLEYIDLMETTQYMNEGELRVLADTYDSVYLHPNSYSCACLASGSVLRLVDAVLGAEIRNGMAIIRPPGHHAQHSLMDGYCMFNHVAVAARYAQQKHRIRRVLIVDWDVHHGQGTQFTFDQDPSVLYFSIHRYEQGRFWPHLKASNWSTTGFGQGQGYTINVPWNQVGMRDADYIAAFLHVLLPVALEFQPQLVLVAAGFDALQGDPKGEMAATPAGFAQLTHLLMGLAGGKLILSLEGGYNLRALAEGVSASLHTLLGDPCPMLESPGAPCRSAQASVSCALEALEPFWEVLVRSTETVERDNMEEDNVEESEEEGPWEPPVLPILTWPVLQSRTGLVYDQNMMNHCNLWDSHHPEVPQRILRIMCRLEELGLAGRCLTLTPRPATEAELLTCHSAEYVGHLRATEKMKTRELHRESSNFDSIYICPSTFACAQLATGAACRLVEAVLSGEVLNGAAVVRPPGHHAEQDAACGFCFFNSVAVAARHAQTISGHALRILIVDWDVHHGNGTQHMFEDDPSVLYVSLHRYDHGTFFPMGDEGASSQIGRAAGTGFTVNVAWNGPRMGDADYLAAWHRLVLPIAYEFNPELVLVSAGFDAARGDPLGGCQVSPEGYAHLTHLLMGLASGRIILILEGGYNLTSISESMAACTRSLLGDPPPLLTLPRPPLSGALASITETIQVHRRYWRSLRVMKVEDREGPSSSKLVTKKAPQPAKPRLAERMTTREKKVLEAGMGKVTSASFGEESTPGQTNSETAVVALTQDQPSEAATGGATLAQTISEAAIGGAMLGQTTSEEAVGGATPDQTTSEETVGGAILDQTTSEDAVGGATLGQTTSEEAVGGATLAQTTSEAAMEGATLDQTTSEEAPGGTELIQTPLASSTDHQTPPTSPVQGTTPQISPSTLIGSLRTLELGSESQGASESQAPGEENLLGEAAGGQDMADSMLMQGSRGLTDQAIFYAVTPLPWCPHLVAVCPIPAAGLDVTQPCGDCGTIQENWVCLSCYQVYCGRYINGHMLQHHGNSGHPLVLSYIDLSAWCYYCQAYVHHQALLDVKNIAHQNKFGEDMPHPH
In short: (§2)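 Cells treated 48 h at the indicated concentrations, with a reference HDAC inhibitor at 0.25 µM as positive control on each blot. Lysed in 1% SDS, 10 mM EDTA, 50 mM Tris-HCl pH 8.1 with protease/phosphatase inhibitors, then sonicated. Equal protein by SDS-PAGE on nitrocellulose. Primary antibodies 1:1000 overnight at 4°C, HRP secondary, ECL. Blots for pan-H3 and H3K9 acetylation, tubulin acetylation and Notch1.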

Histone deacetylase 1 [3] = biological target: T2, Histone deacetylase 1 (Homo sapiens, UniProt Q13547); assay: Inhibition of human HDAC1 at 1 uM using p53 (379 to 382 residues) derived fluorogenic peptide RHKKAc; in short: as §1
[4] = biological target: T3, Histone deacetylase (Homo sapiens) (UniProt Q13547+O15379+Q9UBN7+Q92769+Q9UQL6+Q8WUI4+Q9BY41+Q96DB2+P56524+Q9UKV0+Q969S8); assay: Inhibition of HDAC in human MDA-MB-231 cells assessed as increase in histone H3K9 acetylation at 0.1 to 2.5uM incubated for 48 hrs by Western blot method; assay type: cell-based; in short: as §2
Histone deacetylase 2 [5] = biological target: T4, Histone deacetylase 2 (Homo sapiens, UniProt Q92769); assay: Inhibition of human HDAC2 at 1 uM using p53 (379 to 382 residues) derived fluorogenic peptide RHKKAc; in short: as §1
[6] = biological target: Histone deacetylase 5 (Homo sapiens) (UniProt Q9UQL6); assay: Inhibition of human HDAC5 at 1 uM using Boc-Lys(trifluoroacetyl)-AMC substrate; in short: as §1
[7] = biological target: Histone deacetylase 4 (Homo sapiens) (UniProt P56524); assay: Inhibition of human HDAC4 at 1 uM using Boc-Lys(trifluoroacetyl)-AMC substrate; in short: as §1
[8] = biological target: T3, Histone deacetylase (Homo sapiens); assay: Inhibition of HDAC in human MDA-MB-231 cells assessed as increase in histone H3 acetylation at 0.1 to 2.5uM incubated for 48 hrs by Western blot method; assay type: cell-based; in short: as §2
[9] = biological target: T1, Protein deacetylase HDAC6 (Homo sapiens); assay: Inhibition of human HDAC6 at 1 uM using p53 (379 to 382 residues) derived fluorogenic peptide RHKKAc; in short: as §1
[10] = biological target: T5, Histone deacetylase 8 (Homo sapiens) (UniProt Q9BY41); assay: Inhibition of human HDAC8 at 1 uM using p53 (379 to 382 residues) derived fluorogenic peptide RHKAcKAc; in short: as §1
T5 sequence (whole entry): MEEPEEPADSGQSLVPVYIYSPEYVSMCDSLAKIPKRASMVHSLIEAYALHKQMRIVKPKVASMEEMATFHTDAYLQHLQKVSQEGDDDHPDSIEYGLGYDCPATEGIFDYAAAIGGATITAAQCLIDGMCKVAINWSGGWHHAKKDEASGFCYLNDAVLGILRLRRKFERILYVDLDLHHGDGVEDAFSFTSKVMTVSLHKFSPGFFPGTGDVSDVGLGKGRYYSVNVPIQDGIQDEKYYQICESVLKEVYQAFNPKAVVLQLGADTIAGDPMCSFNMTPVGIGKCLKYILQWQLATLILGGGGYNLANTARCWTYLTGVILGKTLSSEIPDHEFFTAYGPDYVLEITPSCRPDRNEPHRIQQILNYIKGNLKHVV

[11] = biological target: T5, Histone deacetylase 8 (Homo sapiens); assay: Inhibition of HDAC8 in human MDA-MB-231 cells assessed as reduction in Notch1 expression at 0.1 to 2.5uM incubated for 48 hrs by Western blot method; assay type: cell-based; in short: as §2
[12] = biological target: T1, Protein deacetylase HDAC6 (Homo sapiens); assay: Inhibition of HDAC6 in human MDA-MB-231 cells assessed as increase in histone H3K9 acetylation at 0.25 uM incubated for 48 hrs by Western blot method; assay type: cell-based; conditions: in the assay text read “tubulin acetylation” for “histone H3K9 acetylation”; in short: as §2
[13] = biological target: T5, Histone deacetylase 8 (Homo sapiens); assay: Inhibition of HDAC8 in human MDA-MB-231 cells assessed as reduction in Notch1 expression at 0.25 uM incubated for 48 hrs by Western blot method; assay type: cell-based; in short: as §2
MDA-MB-231 [14] = assay: Inhibition of mammosphere formation of human MDA-MB-231 cells incubated for 7 days; conditions: MDA-MB-231, 168 h
Histone deacetylase 1 [15] = biological target: T2, Histone deacetylase 1; assay: Inhibition of human HDAC1 using p53 (379 to 382 residues) derived fluorogenic peptide RHKKAc
MDA-MB-231 [16] = assay: Growth inhibition of human MDA-MB-231 cells incubated for 48 to 72 hrs by crystal violet staining based assay; assay type: functional, cell-based
In short: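 Cells plated at 5000/well and left overnight, then treated in 5% FBS for 24, 48 and 72 h. Washed with PBS, stained 20 min with 0.5% crystal violet in 20% methanol, stain solubilized in 2% SDS, absorbance read at 550. Growth inhibition calculated as (1-Nt/Nc) x 100 against vehicle wells. N = 6.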

[17] = biological target: Histone deacetylase 3/Nuclear receptor corepressor 2 (HDAC3/NCoR2) (Homo sapiens, UniProt O15379); assay: Inhibition of human HDAC3/NCOR2 using p53 (379 to 382 residues) derived fluorogenic peptide RHKKAc; assay type: protein-complex assay
MDA-MB-231 [18] = assay: Effect on beta-catenin mRNA expression in human MDA-MB-231 cells at 0.5 to 5 uM by RT-PCR method; assay type: cell-based; conditions: mda-mb-231, 5 µM
In short: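 Monolayer cells treated at graded concentrations. Total RNA isolated with TRIzol. β-catenin mRNA assessed by RT-PCR with β-actin as reference.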

MDA-MB-231 [19] = assay: Inhibition of colony formation of human MDA-MB-231 cells incubated for 48 hrs by crystal violet staining based assay; conditions: MDA-MB-231, 48 h
[20] = biological target: Histone deacetylase 3 (Homo sapiens) (UniProt O15379); assay: Inhibition of HDAC3 in human MDA-MB-231 cells assessed as reduction in Akt phosphorylation at 0.5 to 5 uM by immunoblotting; assay type: cell-based
In short: (§3)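 Monolayer cells treated in 5% FBS at graded concentrations. Lysed in SDS/EDTA/Tris pH 8.1 buffer, equal protein immunoblotted with primary antibodies 1:1000 overnight at 4°C. Detected by ECL for phospho-Akt, β-catenin and histone H3 pan/H3K9 acetylation.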

[21] = biological target: Histone deacetylase 3 (Homo sapiens) (UniProt O15379); assay: Inhibition of HDAC3 in human MDA-MB-231 cells assessed as reduction in beta-catenin expression at 0.5 to 5 uM by immunoblotting; assay type: cell-based; in short: as §3
Histone deacetylase 2 [22] = biological target: T4, Histone deacetylase 2; assay: Inhibition of human HDAC2 using p53 (379 to 382 residues) derived fluorogenic peptide RHKKAc
MDA-MB-231 [23] = assay: Cytotoxicity in human MDA-MB-231 cells assessed as reduction in cell viability incubated for 24 to 72 hrs by MTT assay; assay type: functional, cell-based
In short: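 MDA-MB-231 seeded 5,000 cells/well with 10% FBS, left overnight, then exposed to agents in 5% FBS for 24, 48 and 72 h. MTT added for 1 h, dye dissolved in DMSO, absorbance at 560 nm. Viability given as percent of the matching vehicle-treated control. N = 6.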

[24] = biological target: Histone deacetylase 3 (Homo sapiens) (UniProt O15379); assay: Inhibition of HDAC3 in human MDA-MB-231 cells assessed as increase in histone H3 acetylation at 0.5 to 5 uM by immunoblotting; assay type: cell-based; in short: as §3
[25] = biological target: T5, Histone deacetylase 8 (Homo sapiens); assay: Inhibition of HDAC8 in human MDA-MB-231 cells assessed as reduction in Notch1 expression at 2.5uM incubated for 48 hrs by Western blot method; assay type: cell-based; in short: as §2

T2 sequence (Q13547 whole entry, the tested form may be a part): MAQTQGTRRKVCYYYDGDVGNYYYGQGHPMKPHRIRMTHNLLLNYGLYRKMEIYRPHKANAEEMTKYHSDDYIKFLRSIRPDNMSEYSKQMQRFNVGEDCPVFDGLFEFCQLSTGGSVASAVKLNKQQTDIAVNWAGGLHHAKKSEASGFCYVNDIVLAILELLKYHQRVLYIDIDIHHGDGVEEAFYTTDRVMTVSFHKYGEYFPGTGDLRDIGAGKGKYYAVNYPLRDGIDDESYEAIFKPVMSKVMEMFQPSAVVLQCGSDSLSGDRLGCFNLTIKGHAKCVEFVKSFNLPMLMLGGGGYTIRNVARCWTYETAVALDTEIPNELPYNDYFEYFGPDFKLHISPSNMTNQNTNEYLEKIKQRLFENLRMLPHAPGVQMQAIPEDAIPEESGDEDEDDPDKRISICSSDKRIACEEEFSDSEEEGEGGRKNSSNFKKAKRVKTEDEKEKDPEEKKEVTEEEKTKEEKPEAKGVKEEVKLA
Chain of Histone deacetylase 5 (Homo sapiens) (Q9UQL6 whole entry): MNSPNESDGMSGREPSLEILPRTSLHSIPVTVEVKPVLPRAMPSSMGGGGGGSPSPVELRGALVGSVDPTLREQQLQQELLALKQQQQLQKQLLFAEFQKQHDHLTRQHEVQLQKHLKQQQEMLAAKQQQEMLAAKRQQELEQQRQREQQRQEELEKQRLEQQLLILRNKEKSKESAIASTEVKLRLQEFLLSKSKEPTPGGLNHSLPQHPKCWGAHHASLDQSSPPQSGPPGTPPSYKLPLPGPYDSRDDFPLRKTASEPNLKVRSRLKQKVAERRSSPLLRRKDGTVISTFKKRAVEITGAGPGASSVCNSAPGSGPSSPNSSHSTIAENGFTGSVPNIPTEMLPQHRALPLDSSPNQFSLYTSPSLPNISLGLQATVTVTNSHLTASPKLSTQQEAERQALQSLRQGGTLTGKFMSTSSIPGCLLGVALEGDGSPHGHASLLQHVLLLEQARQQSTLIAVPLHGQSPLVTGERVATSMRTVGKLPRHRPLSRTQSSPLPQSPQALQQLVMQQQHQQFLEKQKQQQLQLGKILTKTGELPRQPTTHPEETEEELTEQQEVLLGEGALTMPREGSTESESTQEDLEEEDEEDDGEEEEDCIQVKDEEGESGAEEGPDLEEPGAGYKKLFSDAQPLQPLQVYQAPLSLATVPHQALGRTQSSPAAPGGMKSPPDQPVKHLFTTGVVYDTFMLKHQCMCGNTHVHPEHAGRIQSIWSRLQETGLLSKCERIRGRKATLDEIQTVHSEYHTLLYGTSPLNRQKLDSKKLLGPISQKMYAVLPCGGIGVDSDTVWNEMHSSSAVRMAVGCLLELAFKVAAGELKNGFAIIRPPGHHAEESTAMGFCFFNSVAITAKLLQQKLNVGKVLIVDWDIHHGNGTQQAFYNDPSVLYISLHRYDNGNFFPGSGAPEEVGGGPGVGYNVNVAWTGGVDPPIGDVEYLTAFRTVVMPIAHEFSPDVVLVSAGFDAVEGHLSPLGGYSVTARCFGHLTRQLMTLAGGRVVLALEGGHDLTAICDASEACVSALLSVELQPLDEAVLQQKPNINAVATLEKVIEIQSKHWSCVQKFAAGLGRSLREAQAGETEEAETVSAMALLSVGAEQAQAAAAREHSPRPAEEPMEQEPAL
T4 sequence (Q92769 whole entry, the tested form may be a part): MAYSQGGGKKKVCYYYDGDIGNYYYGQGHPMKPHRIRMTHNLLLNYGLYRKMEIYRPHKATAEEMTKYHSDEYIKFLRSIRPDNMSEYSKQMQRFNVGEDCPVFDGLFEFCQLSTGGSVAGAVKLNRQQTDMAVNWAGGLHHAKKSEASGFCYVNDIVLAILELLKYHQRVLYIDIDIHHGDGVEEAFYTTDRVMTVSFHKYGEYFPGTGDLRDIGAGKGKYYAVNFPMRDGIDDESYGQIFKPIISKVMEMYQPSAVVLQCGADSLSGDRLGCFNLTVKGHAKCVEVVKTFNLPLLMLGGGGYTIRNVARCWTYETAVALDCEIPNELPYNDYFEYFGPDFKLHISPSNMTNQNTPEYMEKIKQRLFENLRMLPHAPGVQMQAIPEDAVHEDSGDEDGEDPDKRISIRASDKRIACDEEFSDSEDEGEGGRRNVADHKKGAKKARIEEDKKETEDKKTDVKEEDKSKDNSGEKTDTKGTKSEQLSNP
Chain of Histone deacetylase 3 (Homo sapiens) (O15379 whole entry, the tested form may be a part): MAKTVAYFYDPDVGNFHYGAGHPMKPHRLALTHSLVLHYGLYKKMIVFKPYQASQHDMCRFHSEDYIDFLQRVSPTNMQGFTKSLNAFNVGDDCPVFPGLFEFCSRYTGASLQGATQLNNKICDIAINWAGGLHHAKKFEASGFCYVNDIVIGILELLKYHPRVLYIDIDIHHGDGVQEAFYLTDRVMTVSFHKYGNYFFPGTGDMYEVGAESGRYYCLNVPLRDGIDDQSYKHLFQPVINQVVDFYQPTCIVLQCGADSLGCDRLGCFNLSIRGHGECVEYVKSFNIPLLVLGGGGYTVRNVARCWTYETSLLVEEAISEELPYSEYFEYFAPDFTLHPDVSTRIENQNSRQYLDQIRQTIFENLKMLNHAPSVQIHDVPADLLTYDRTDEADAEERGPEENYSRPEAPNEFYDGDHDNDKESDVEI
Chain of Histone deacetylase 4 (Homo sapiens) (P56524 whole entry): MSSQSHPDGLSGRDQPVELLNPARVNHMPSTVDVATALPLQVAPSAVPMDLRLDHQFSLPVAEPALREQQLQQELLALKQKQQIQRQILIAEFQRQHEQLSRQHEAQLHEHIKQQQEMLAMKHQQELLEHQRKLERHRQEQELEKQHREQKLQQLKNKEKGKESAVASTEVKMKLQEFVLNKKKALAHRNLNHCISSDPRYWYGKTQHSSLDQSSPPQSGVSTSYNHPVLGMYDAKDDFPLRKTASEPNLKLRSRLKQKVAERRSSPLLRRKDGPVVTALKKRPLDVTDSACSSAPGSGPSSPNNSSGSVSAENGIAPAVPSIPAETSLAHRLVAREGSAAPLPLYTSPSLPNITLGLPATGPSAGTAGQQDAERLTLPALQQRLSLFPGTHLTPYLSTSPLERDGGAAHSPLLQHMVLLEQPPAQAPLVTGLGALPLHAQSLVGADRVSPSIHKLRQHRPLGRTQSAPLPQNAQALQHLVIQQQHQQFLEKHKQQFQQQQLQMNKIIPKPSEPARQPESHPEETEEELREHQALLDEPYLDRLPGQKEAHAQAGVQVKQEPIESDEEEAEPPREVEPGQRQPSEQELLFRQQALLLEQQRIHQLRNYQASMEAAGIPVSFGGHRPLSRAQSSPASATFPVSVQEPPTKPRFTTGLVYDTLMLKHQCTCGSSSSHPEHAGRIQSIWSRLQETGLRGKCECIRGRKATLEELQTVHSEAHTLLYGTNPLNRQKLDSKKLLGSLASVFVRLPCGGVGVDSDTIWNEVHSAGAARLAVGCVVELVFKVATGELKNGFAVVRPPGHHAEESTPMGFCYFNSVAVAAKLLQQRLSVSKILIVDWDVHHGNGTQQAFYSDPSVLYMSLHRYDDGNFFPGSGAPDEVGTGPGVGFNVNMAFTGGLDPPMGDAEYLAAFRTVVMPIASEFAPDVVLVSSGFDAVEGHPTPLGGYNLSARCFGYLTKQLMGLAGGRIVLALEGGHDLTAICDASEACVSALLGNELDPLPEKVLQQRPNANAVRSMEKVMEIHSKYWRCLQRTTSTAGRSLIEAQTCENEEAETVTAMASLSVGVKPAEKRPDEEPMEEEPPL

With `CC(C)[C@H](C(=O)Nc1ccc(C(=O)Nc2ccccc2N)cc1)c1ccccc1` as the compound, how does the inhibition [1] read?
Its inhibition is 30%.

What about the inhibition [2] of the same compound?
Its inhibition is “inactive”.

What about the inhibition (Histone deacetylase 1 [3]) of the same compound?
The inhibition was 55%.

And the inhibition [4]?
The inhibition was “Active”.

And the inhibition (Histone deacetylase 2 [5])?
The inhibition was 31%.

And the inhibition [6]?
Its inhibition is 0%.

And the inhibition [7]?
Its inhibition is 0%.

What about the inhibition [8] of the same compound?
The inhibition was “Active”.

What about the inhibition [9] of the same compound?
Its inhibition is 20%.

What about the inhibition [10] of the same compound?
Its inhibition is 7%.

And the inhibition [11]?
The inhibition was “inactive”.

How did the inhibition [12] turn out when `CC(C)[C@H](C(=O)Nc1ccc(C(=O)NO)cc1)c1ccccc1` was run?
Its inhibition is “Active”.

And the inhibition [13]?
Its inhibition is “Active”.

And the inhibition [1]?
The inhibition was 93%.

And the inhibition (Histone deacetylase 1 [3])?
The inhibition was 95%.

What about the inhibition (Histone deacetylase 2 [5]) of the same compound?
The inhibition was 72%.

And the inhibition [6]?
The inhibition was 0%.

And the inhibition [7]?
Its inhibition is 21%.

What about the inhibition [9] of the same compound?
The inhibition was 100%.

And the inhibition [10]?
The inhibition was 87%.

Which IC50 (MDA-MB-231 [14]) does the source give for `Nc1cc(F)ccc1NC(=O)c1ccc(NC(=O)Cc2ccccc2)cc1` here?
The IC50 was 0.5 to 1 µM.

And the IC50 (Histone deacetylase 1 [15])?
Its IC50 is 2.3 µM.

What about the IC50 (MDA-MB-231 [16]) of the same compound?
Its IC50 is no less than 10 µM.

And the IC50 [17]?
Its IC50 is 0.18 µM.

And the Activity (MDA-MB-231 [18])?
The Activity was “Non-Toxic”.

What about the IC50 (MDA-MB-231 [19]) of the same compound?
Its IC50 is 0.5 to 1 µM.

And the inhibition [20]?
The inhibition was “Dose-dependent effect”.

What about the inhibition [21] of the same compound?
The inhibition was “Dose-dependent effect”.

And the IC50 (Histone deacetylase 2 [22])?
Its IC50 is 3.2 µM.

And the IC50 (MDA-MB-231 [23])?
Its IC50 is no less than 10 µM.

What about the inhibition [24] of the same compound?
The inhibition was “Dose-dependent effect”.

Which inhibition [1] does the source give for `CC(C)[C@@H](C(=O)Nc1ccc(C(=O)Nc2ccccc2N)cc1)c1ccccc1` here?
Its inhibition is 76%.

And the inhibition [2]?
Its inhibition is “inactive”.

And the inhibition (Histone deacetylase 1 [3])?
Its inhibition is 80%.

What about the inhibition [4] of the same compound?
Its inhibition is “Active”.

And the inhibition (Histone deacetylase 2 [5])?
Its inhibition is 57%.

And the inhibition [6]?
The inhibition was 9%.

What about the inhibition [7] of the same compound?
The inhibition was 9%.

What about the inhibition [25] of the same compound?
Its inhibition is “Active”.

And the inhibition [8]?
The inhibition was “Active”.

What about the inhibition [9] of the same compound?
The inhibition was 16%.

And the inhibition [10]?
Its inhibition is 38%.

From ChEMBL document CHEMBL4130443, “Targeting breast cancer stem cells by novel HDAC3-selective inhibitors” (Eur J Med Chem, 2017)
